Where two headings read alike, the source gives them in different places.
Columns and labels:
[1] = system: DENV2; assay: Viral plaque reduction assay, DENV2 in A549 cells; type: cell-based; conditions: read-out: EC50-DN2 (A549)
[2] = system: ZIKV; assay: Viral titer reduction assay, ZIKV in A549 cells; type: cell-based, Zika virus
Procedure, shortened: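 ZIKV infection of human A549 lung carcinoma cells with test compound over a dose range. Virus titre reduction measured, run in triplicate. EC50 obtained by nonlinear regression fit of the dose–response curve.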

[3] = system: A549 cells; assay: WST-8 cell proliferation; conditions: read-out: CC50 (A549); cell viability, A549 cells, 48 h
[4] = Repeated oral dosing toxicity in mice; type: in vivo, mouse; conditions: repeated oral dosing 40 mg/kg/day for 7 days, N = 6
[5] = biological target: MBP-NS3 H60A (Dengue virus type 2, UniProt P29990, H1535A); type: binding, DENV2; conditions: H60A vs WT
[6] = system: MBP-NS3 I25A; conditions: I25A vs WT
[7] = system: ZIKV; assay: Time of addition experiment, ZIKV titer by plaque forming assay; type: cell-based, Zika virus; conditions: 0.75 μM added at time points postinfection, titers at 48 h
[8] = system: ZIKV; assay: ZIKV infection of 3D mini-brain organoids; type: cell-based, Zika virus; conditions: 1.5 μM
[9] = biological target: MBP-NS3 F46A (Dengue virus type 2, UniProt P29990, F1521A); type: binding, DENV2; conditions: F46A vs WT
[10] = biological target: viral NS3 protease (Dengue virus type 2, UniProt P29990); assay: Protein thermal shift assay; type: binding; conditions: PTSA
[11] = system: ZIKV NS3; assay: Western blot of ZIKV NS3 and polyprotein precursor in infected A549 cells; type: cell-based, Zika virus; conditions: A549, MOI 0.1, 48 h
Procedure, shortened: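 Preseeded A549 cells were treated with a dose series of test compound or DMSO and infected with ZIKV at MOI 0.1. At 48 h post-infection, cells were washed, harvested, given protease inhibitor cocktail and lysed in SDS-PAGE loading buffer (95 °C, 10 min). Blots were probed with anti-ZIKV NS3 and anti-GAPDH. PP and NS3 band intensities were normalised to GAPDH, N = 3.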

[12] = system: 3D organoids; assay: Toxicity on 3D mini-brain organoids; type: cell-based, human; conditions: 1.5 μM
[13] = biological target: MBP-NS3 Y23A (Dengue virus type 2, UniProt P29990, Y1498A); type: binding, DENV2; conditions: Y23A vs WT
[14] = system: ZIKV; assay: ZIKV inhibition in human neural progenitor cells; type: cell-based, Zika virus; conditions: human iPSC-derived neural progenitor cells, IFA and qRT-PCR
[15] = system: ZIKV; assay: qRT-PCR of viral RNA from ZIKV-infected A549 cells; type: cell-based, Zika virus
[16] = biological target: MBP-NS3 L58A (Dengue virus type 2, UniProt P29990, L1533A); assay: SPR binding to MBP-NS3 mutant L58A; design: species or system DENV2; conditions: L58A vs WT
[17] = WST-8 cell proliferation; conditions: human
[18] = system: ZIKV; assay: Immunofluorescence assay; type: cell-based, Zika virus; conditions: IFA, anti-E 4G2, A549 cells
Procedure, shortened: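 ZIKV-infected cells treated with test compound or DMSO. Viral E protein detected with mouse monoclonal pan-flavivirus anti-E 4G2 and a DyLight 488 goat anti-mouse IgG secondary. Nuclei counterstained with Hoechst.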

[19] = system: ZIKV; assay: ZIKV viremia mouse model; type: in vivo, Zika virus; conditions: data not shown
[20] = system: DENV2 replicon; assay: DENV2 replicon assay; type: cell-based; conditions: Dengue virus, DENV2, BHK-21, 48 h, read-out: EC50-DN2 (DENV2 replicon cell line)
[21] = biological target: DENV2 NS2B–NS3 protease (Dengue virus type 2, UniProt P29990); assay: NS2B–NS3 protease inhibition assay; type: biochemical
[22] = virus production, A549 cells, 48 h postinfection
[23] = read-out: EC50-ZK (A549), virus production, A549 cells
[24] = Zika virus, A549, read-out: EC50-ZK (A549)

Q: With `O=C(Nc1ccc2c(c1)S(=O)(=O)C=C2)c1cc(Cl)ccc1O` [HJC0149] as the molecule, how does the EC50 [1, 22] read?
A: The EC50 was 0.9 µM.

Q: What about the EC50 [2, 23] of the same molecule?
A: Its EC50 is 1.1 µM.

Q: And the CC50 [3]?
A: Its CC50 is 241 µM.

Q: For `CN1CCN(CCOc2ccc(Cl)cc2C(=O)Nc2ccc([N+](=O)[O-])cc2Cl)CC1` [HJC0365], which EC50 [1, 22] is on record?
A: The EC50 was 6.4 µM.

Q: What about the EC50 [2, 23] of the same molecule?
A: Its EC50 is 6 µM.

Q: What about the CC50 [3] of the same molecule?
A: The CC50 was 177 µM.

Q: What does the source list for `CC(=O)Nc1ccc(NC(=O)c2cc(Cl)ccc2O)c(Cl)c1` [HJC0140]?
A: EC50 [1, 22]: > 30 µM; EC50 [2, 23]: > 30 µM

Q: Which results are given for `NCCCCOc1ccc(Cl)cc1C(=O)Nc1ccc([N+](=O)[O-])cc1Cl` [HJC0431]?
A: EC50 [1, 22]: 2.2 µM; EC50 [2, 23]: 0.36 µM; CC50 [3]: 28.4 µM

Q: With `NCCCOc1ccc(Cl)cc1C(=O)Nc1ccc([N+](=O)[O-])cc1Cl` [HJC0308] as the molecule, how does the EC50 [1, 22] read?
A: The EC50 was 1.4 µM.

Q: And the EC50 [2, 23]?
A: The EC50 was 6.2 µM.

Q: And the CC50 [3]?
A: Its CC50 is 17.7 µM.

Q: Which EC50 [1, 22] does the source give for `CN1CCC(Oc2ccc(Cl)cc2C(=O)Nc2ccc([N+](=O)[O-])cc2Cl)CC1` [HJC0381] here?
A: The EC50 was 1.2 µM.

Q: What about the EC50 [2, 23] of the same molecule?
A: The EC50 was 3.9 µM.

Q: And the CC50 [3]?
A: The CC50 was 91.1 µM.

Q: What does the source list for `O=C(Nc1ccc([N+](=O)[O-])cc1Cl)c1cccc([N+](=O)[O-])c1O` [JMX0207, N-(2-Chloro-4-nitrophenyl)-2-hydroxy-3-nitrobenzamide]?
A: EC50 ([1]; Dengue virus, DENV2, A549, 48 h): 0.31 µM; signs of toxicity [4]: did not display any sign of toxicity; reduction of binding affinity by mutation [5]: 2- to 3 fold; reduction of binding affinity by mutation [6]: 2- to 3 fold; reduction of ZIKV titer by time of addition [7]: equally effective in reducing ZIKV titer even at 24 h postinfection; EC50 [2, 24]: 0.3 µM; ZIKV production from 3D organoids ([8]; PFU assay, 5 dpi): significantly inhibited; protection of organoid slices from ZIKV infection (immunostaining) ([8]; ZIKV PRVABC59, anti-E 4G2): nearly completely protected the organoids from ZIKV infection; ZIKV infection in the 3D organoid ([8]; ZIKV-Venus, MOI 1, fluorescence imaging 7 dpi, vs DMSO): completely abolished ZIKV infection; effect of mutation on binding affinity [9]: do not have any effect; increase in Tm of the viral protein [10]: 0.75 °C; high MW protein (unprocessed viral polyprotein precursor, PP) [11]: dose-dependent increase; viral NS3 protein production [11]: dose-dependent reduction; toxic effect on 3D organoids [12]: did not have any toxic effect; effect of mutation on binding affinity [13]: do not have any effect; ZIKV protein expression and RNA synthesis in HNPCs [14]: effectively inhibited; ZIKV RNA copy number [15]: significantly reduced the ZIKV RNA copy number in a dose-dependent manner; effect of mutation on binding [16]: abolished the binding; CC50 at 48 h [17]: 31.9 µM; ZIKV antigen production [18]: greatly reduced ZIKV antigen production

Q: What does the source list for `Nc1ccc(NC(=O)c2cc(Cl)ccc2O)c(Cl)c1` [HJC0129]?
A: EC50 [1, 22]: > 30 µM; EC50 [2, 23]: > 30 µM; CC50 [3]: 176 µM

Q: What does the source list for `O=C(Nc1ccc([N+](=O)[O-])cc1Cl)c1cc(Cl)ccc1O` [Niclosamide, reference compound]?
A: in vivo antiviral efficacy toward ZIKV [19]: did not show appreciable in vivo antiviral efficacy; EC50 [20]: 2 µM; IC50 [21]: 21.6 µM; EC50 [2, 24]: 0.48 µM
